The values below come from paper PMC11094418 (Clinical Cancer Research, 2024).

For data set [1], the system named is HCT116 KRAS-mutant colorectal cancer xenograft model. The data set is described as follows: HCT116 xenograft in Balb/c nude mice. The data set is classed as in vivo. Conditions: 42 days. The essentials:
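Female Balb/c nude mice aged 6–9 weeks, inoculated subcutaneously with 5 million HCT116 cells and randomized at 100–150 mm3. Groups received vehicle, oral test compound (0.5% methylcellulose + 0.1% Tween80 suspension), an i.p. chemotherapy agent in saline, or the combination for 42 days. Tumor volume and body weight were measured twice weekly. Mean ± SEM, n=7–8/group.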

Data set [2] can be described thus: phase Ib pharmacokinetics, plasma, day 5 of cycle 1, LC/MS-MS. The format is in vivo, human. The method, boiled down:
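Oral test compound was given on days 1–5 and 15–19 of 28-day cycles with FOLFIRI/bevacizumab. Blood was drawn on cycle 1 day 5 at predose and at 1, 2, 3, 4, 8, 24, 48 and 72 h postdose. Plasma drug concentrations were measured by LC/MS-MS, and pharmacokinetic parameters were calculated from these.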

The conditions of data set [3]: cited from earlier work.
The subject of data set [4] is DLD1 isogenic KRAS^WT/G13D (KRAS MUT) and KRAS^WT/− (KRAS WT) colorectal cancer cells. The data set is described as follows: proliferation assay, cell viability by CellTiterGlo. Conditions: 72 hours, Fig. 1A. The format is cell-based. Background: ATP-based viability assays read luminescence as a measure of living cells.
The test system is the same in data set [5]. Put plainly: analysis of mitotic cells by flow cytometry. The data set is classed as cell-based. Conditions: 100 nmol/L, 24 hours, Fig. 1B. For orientation: A flow cytometer gives signals particle by particle.
A short description of data set [6]: phase Ib safety: onvansertib-related AEs. Conditions: all dose levels. The format is in vivo, human. The method, boiled down:
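Oral test compound was dose-escalated (3+3 design; 12, 15, 18 mg/m2) on days 1–5 and 15–19 of 28-day cycles. It was given with FOLFIRI and bevacizumab 5 mg/kg i.v. on days 1 and 15. Patients receiving ≥1 dose were evaluable. AEs were graded by NCI CTCAE v4.03, investigators assigned causality, and data were summarized descriptively.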

Regarding `CCc1c2c(nc3ccc(OC(=O)N4CCC(N5CCCCC5)CC4)cc13)-c1cc3c(c(=O)n1C2)COC(=O)[C@]3(O)CC` [irinotecan, reference compound], the “tumor growth compared with the vehicle-treated group” value in data set [1] (intraperitoneally, 5 mg/kg, twice a week) is listed as “significantly reduced tumor growth”.
On to `CN1CCN(c2ccc(OC(F)(F)F)c(Nc3ncc4c(n3)-c3c(c(C(N)=O)nn3CCO)CC4)c2)CC1` [onvansertib], for which, in data set [2] (12 mg/m^2, mean ± SD), the “AUC0–24” value was 2,020 ± 880 ng/mL.hours, the Cmax is 163 ± 82 ng/mL, the time of peak concentration (Tmax) amounted to 5.29 ± 8.32 h and the t1/2 stood at 13.8 ± 2.1 h. Also, in data set [2] (15 mg/m^2, mean ± SD), the “AUC0–24” value was 1,520 ± 650 ng/mL.hours, the maximum concentration (Cmax) came out at 169 ± 64 ng/mL, the time to peak (Tmax) turned out to be 1.80 ± 0.84 h and the t1/2 was 13.9 ± 4.3 h. Further, in data set [2] (18 mg/m^2, mean ± SD), the “AUC0–24” value is 2,290 ± 730 ng/mL.hours, the maximum concentration (Cmax) is listed as 191 ± 25 ng/mL, the time to peak (Tmax) came to 2.40 ± 1.20 h and the t1/2 amounted to 13.8 ± 2.3 h. In data set [2] (all dose levels), the “terminal half-life in plasma” value is listed as “around 14 hours”. The human half-life result in data set [3] (oral) is on record as “approximately 24 hours”. Besides, the “dose-limiting toxicities (DLT)” value in data set [3] (single agent, 6, 12, and 24 mg/m^2/day for 5 out of 21 days) is listed as “no dose-limiting toxicities”. Moreover, the “cell death in DLD1 KRAS MUT cells compared with KRAS WT cells” value in data set [4] is given as “increased”. Also, the “tumor growth compared with the vehicle-treated group” value in data set [1] (oral, 45 mg/kg, daily) is recorded as “significantly reduced tumor growth”. In addition, in data set [5], the “mitotic arrest in DLD1 KRAS MUT cells compared with KRAS WT cells” value is “increased”. In data set [6], the “G3/G4 neutropenia, patients” value was 28%; the “diarrhea, patients” value amounted to 50%; the “fatigue, patients” value stood at 44%; the “nausea, patients” value came to 50%. Besides, in data set [6], the “number of onvansertib-related G3 or G4 AEs” value worked out at 15 and the “vomiting, patients” value amounted to 22%.

One may read the Cmax as the peak of the concentration-time curve. A word on the Tmax: it is the time at which the peak concentration occurs.
